Results reported in ChEMBL document CHEMBL1139384, “First Cdc7 kinase inhibitors: pyrrolopyridinones as potent and orally active antitumor agents. 2. Lead discovery” (J Med Chem, 2009).
Active and inactive are the calls of the source. The rule behind the calls is not given here.

Experiments:
Rattus norvegicus [1] = experiment: AUC (0 to infinity) in Wistar rat at 10 mg/kg, iv administered as single dose; type: ADME, organism-based, Plasma; parameters: time infinity, dose 10 mg/kg, route intravenous; settings: in vivo
In short: (§1)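 Single iv or oral dose in 5% dextrose to overnight-fasted animals. Nu/Nu mice: males, 3 per route, saphenous bleeds to 24 h. Han-Wistar rats: males, 3 per route, jugular bleeds to 24 h. Beagle dogs: 2 per sex, iv and po crossover 2 weeks apart, jugular bleeds to 48 h. Plasma by LC/MS/MS; noncompartmental parameters, AUC by linear trapezoid with extrapolation.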

[2] = Inhibition of Cdk1b
SW48 = experiment: Antiproliferative activity against human SW48 cells after 72 hrs by luciferase based assay; type: functional, cell-based; settings: SW48, 72 h
In short: (§2)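 Cells seeded at 2500–5000/well in complete medium (RPMI1640, McCoy's or DMEM with 10% FCS, by line); compound added after 24 h, 72 h at 37 °C, 5% CO2.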

HeLa [3] = experiment: Cell cycle arrest in human HeLa cells assessed as accumulation at G1/S phase at 3 uM by fluorescence activated cell sorting; type: functional, cell-based
In short: (§3)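 Logarithmically growing HeLa cells exposed to 3 µM for set times, labelled with 50 µM BrdU, fixed in 70% ethanol. DNA content by propidium iodide with RNase A, 30 min at 37 °C; BrdU by FITC anti-BrdU after 2N HCl denaturation; percent positive cells by FACS.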

[4] = Renal clearance in Beagle dog at 5 mg/kg, iv administered as single dose; type: ADME, organism-based, Canis lupus familiaris, Kidney; parameters: dose 5 mg/kg, route intravenous; settings: in vivo, read-out: CL_renal (converted)
In short: (§4)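 Overnight-fasted Beagle dogs, 2 per sex, in a crossover design: 5 mg/kg iv and 10 mg/kg po, two weeks apart, in 5% dextrose. Jugular blood was drawn up to 48 h, and urine was collected over 0–8, 8–24 and 24–48 h. Samples were assayed by LC/MS/MS and analysed noncompartmentally.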

HT-29 = experiment: Antiproliferative activity against human HT-29 cells after 72 hrs by luciferase based assay; type: functional, cell-based; settings: HT-29, 72 h; in short: as §2
[5] = AUC (0 to infinity) in nu/nu mouse at 10 mg/kg, po administered as single dose; type: ADME, organism-based; parameters: time infinity, dose 10 mg/kg, route oral; settings: plasma; in short: as §1
[6] = Volume of distribution at steady state in nu/nu mouse at 10 mg/kg, iv administered as single dose; type: ADME, organism-based; parameters: dose 10 mg/kg, route intravenous; settings: in vivo, read-out: Vdss
In short: (§5)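 Overnight-fasted male Nu/Nu mice got a single 10 mg/kg dose in 5% dextrose, iv or po, three mice per route. Saphenous blood was drawn at 0.083 (iv) or 0.25 (po), 0.5, 1, 6 and 24 h. Plasma was assayed by LC/MS/MS and analysed noncompartmentally. Tmax is the observed peak time, Vss = CL·MRT, and F is the ratio of dose-normalized AUC∞ po/iv.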

[7] = target: Protein kinase C beta type (Homo sapiens, UniProt P05771); experiment: Inhibition of PKCbeta
[8] = AUC (0 to infinity) in nu/nu mouse at 10 mg/kg, iv administered as single dose; type: ADME, organism-based; parameters: dose 10 mg/kg, route intravenous, time infinity; settings: plasma; in short: as §1
[9] = target: Mitogen-activated protein kinase 1 (Homo sapiens, UniProt P28482)
[10] = Oral bioavailability in Beagle dog at 10 mg/kg administered as single dose; type: ADME, organism-based, Canis lupus familiaris; settings: in vivo; in short: as §4
[11] = target: Serine/threonine-protein kinase PAK 4 (Homo sapiens, UniProt O96013); experiment: Inhibition of PAK4
Rattus norvegicus [12] = experiment: Oral bioavailability in Wistar rat at 20 mg/kg, po administered as single dose; settings: in vivo
[13] = Half life in nu/nu mouse at 10 mg/kg, iv administered as single dose; type: ADME, organism-based; parameters: dose 10 mg/kg, route intravenous; settings: in vivo; in short: as §1
HeLa [14] = experiment: Inhibition of DNA synthesis in human HeLa cells at 3 uM assessed as bromodeoxyuridine incorporation after 9 hrs; type: functional; parameters: scale not given: the % may be the effect or the level left; in short: as §3
Rattus norvegicus [15] = experiment: Antitumor activity against DMBA-induced mammary carcinoma in CD OFA rat assessed as duration of tumor stabilization maintenance at 20 mg/kg, po administered for 10 days; type: functional
In short: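 DMBA tumors induced in female CD OFA rats by single intragastric 20 mg DMBA in sesame oil; after about 50 days, rats with a mammary tumor of at least 1 cm given 20 mg/kg orally twice daily for 10 days in glucose solution, or vehicle; 10 per group; tumor volume by Vernier calipers.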

A2780 = experiment: Induction of apoptosis in human A2780 cells assessed as caspase 3 activation at 3 uM up to 24 hrs; type: functional, cell-based
In short: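 A2780 cells held at 3 µM for up to 24 h; extracts in Tris-HCl pH 6.8 with 1% SDS and DTT, 15 µg protein per lane; cleaved caspase 3 detected by Western blot.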

Cytochrome P450 2C9 = Cytochrome P450 2C9 (Homo sapiens, UniProt P11712); experiment: Inhibition of human CYP2C9; type: ADME
[16] = Half life in Beagle dog at 5 mg/kg, iv administered as single dose; type: ADME, organism-based, Canis lupus familiaris; parameters: dose 5 mg/kg, route intravenous; settings: in vivo; in short: as §1
[17] = target: Cell division cycle 7-related protein kinase (Homo sapiens, UniProt O00311); experiment: Inhibition of human Cdc7 assessed as inhibition of rate of phosphorylation of Mcm2 protein
[18] = Oral bioavailability in nu/nu mouse at 10 mg/kg administered as single dose; type: ADME, organism-based; settings: in vivo; in short: as §5
Insulin receptor = Insulin receptor (Homo sapiens, UniProt P06213); experiment: Inhibition of IR
[19] = Inhibition of Cdk2E
[20] = Cmax in Wistar rat at 20 mg/kg, po administered as single dose; settings: in vivo

Cytochrome P450 2C9, sequence (P11712 whole entry): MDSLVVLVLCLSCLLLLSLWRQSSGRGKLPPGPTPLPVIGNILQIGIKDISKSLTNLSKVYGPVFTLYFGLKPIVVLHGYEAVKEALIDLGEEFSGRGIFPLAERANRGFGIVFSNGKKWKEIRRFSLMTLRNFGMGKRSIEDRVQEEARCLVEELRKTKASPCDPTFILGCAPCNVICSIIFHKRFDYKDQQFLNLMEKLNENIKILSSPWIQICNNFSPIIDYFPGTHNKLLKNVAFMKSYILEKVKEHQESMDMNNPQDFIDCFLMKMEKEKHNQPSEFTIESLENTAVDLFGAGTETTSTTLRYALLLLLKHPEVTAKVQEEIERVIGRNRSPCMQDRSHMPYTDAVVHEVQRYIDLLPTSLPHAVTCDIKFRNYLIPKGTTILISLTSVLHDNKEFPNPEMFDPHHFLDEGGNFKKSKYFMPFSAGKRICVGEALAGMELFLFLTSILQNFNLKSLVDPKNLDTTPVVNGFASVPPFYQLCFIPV
Insulin receptor, sequence (P06213 28-758 limits assumed): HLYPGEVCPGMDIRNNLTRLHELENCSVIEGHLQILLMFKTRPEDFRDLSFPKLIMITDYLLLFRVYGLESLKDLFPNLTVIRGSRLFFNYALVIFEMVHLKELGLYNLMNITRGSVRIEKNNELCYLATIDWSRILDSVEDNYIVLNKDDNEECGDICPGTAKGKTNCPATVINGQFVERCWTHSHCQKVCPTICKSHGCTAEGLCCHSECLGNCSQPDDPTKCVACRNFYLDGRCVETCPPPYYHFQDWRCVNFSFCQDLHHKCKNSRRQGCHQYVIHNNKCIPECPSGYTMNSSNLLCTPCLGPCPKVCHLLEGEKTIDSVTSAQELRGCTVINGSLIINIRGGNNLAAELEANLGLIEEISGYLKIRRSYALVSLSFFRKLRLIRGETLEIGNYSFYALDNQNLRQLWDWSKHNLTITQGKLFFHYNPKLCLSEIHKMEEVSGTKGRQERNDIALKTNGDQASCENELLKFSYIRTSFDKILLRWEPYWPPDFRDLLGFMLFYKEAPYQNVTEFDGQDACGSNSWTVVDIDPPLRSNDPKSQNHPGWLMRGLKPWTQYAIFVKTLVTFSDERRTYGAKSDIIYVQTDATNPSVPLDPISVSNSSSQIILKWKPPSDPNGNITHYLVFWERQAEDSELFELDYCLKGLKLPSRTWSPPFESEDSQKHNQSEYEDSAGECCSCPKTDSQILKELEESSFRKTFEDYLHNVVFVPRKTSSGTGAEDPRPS
Insulin receptor, sequence (P06213 763-1382 limits assumed): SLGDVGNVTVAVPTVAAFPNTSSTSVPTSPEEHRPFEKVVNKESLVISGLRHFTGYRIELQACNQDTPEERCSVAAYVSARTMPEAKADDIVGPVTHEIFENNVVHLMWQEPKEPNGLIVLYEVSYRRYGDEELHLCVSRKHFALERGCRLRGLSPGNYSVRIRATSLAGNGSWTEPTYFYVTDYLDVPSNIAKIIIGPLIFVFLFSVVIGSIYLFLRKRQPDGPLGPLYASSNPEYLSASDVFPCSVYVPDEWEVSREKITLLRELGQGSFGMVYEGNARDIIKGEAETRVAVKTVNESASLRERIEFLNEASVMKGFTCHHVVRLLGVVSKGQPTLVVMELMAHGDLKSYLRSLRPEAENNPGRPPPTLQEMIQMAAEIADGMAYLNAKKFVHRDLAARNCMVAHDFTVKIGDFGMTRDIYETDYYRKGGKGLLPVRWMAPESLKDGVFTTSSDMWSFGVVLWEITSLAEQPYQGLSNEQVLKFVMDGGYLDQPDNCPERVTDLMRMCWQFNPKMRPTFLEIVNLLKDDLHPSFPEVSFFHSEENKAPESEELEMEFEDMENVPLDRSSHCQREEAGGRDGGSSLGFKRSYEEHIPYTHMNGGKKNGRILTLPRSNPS
Protein kinase C beta type, sequence (P05771 whole entry): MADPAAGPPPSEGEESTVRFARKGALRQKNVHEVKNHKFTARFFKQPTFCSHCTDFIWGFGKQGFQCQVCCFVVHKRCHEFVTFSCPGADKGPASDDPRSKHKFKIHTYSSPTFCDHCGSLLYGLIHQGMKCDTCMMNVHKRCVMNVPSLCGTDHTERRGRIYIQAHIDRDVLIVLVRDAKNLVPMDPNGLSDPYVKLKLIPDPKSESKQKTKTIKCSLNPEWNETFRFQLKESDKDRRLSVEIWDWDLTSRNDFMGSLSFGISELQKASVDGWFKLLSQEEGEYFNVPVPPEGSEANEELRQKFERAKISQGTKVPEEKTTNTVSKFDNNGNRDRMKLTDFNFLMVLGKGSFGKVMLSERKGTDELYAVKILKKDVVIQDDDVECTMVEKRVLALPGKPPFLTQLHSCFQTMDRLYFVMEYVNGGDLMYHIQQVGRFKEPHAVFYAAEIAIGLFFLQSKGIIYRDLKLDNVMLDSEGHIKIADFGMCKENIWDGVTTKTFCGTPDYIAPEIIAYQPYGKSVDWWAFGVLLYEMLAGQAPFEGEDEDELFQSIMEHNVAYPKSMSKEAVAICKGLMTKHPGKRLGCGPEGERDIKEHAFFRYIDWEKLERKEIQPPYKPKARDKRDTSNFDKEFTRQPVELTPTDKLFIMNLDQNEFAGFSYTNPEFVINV
Cell division cycle 7-related protein kinase, sequence (O00311 whole entry): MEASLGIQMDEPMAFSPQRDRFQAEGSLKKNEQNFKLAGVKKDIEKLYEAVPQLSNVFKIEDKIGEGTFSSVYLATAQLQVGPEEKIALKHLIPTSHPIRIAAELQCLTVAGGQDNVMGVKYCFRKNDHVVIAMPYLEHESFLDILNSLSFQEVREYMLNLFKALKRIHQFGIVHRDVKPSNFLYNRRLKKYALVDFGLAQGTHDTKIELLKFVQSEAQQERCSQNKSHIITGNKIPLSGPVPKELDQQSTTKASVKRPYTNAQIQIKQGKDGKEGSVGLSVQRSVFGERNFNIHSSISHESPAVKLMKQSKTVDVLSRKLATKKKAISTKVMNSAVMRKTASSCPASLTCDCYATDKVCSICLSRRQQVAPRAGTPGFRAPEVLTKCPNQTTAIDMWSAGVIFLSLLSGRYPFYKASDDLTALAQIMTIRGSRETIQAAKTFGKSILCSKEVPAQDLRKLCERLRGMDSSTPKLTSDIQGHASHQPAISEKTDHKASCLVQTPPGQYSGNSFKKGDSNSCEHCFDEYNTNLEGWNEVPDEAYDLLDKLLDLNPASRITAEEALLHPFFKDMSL
Mitogen-activated protein kinase 1, sequence (P28482 whole entry): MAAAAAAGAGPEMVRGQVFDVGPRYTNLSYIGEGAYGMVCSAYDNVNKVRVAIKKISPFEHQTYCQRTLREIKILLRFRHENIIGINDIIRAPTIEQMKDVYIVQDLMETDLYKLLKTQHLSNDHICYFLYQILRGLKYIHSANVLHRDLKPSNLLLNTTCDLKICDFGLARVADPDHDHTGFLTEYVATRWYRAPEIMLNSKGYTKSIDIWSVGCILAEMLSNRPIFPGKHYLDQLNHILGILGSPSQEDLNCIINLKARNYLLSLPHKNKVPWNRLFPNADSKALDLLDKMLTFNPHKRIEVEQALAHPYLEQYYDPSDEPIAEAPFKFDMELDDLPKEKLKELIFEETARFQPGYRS
Serine/threonine-protein kinase PAK 4, sequence (O96013 whole entry): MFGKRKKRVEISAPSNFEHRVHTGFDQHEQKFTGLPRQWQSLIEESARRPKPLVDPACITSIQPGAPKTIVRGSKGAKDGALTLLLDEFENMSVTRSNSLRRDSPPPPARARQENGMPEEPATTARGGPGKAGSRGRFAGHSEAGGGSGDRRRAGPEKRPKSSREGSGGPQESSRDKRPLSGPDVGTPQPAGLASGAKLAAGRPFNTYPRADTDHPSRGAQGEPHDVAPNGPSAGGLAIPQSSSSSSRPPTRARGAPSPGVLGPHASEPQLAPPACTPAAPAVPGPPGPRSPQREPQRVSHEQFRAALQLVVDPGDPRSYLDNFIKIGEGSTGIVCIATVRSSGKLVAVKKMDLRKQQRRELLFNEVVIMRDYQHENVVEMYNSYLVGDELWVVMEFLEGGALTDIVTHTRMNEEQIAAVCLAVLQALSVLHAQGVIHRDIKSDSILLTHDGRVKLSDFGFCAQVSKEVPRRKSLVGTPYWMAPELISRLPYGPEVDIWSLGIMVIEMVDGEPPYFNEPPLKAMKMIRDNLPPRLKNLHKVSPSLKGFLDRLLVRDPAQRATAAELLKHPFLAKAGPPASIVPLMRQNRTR

Structure (SMILES): Nc1nccc(-c2cc3c([nH]2)[C@@H](CCF)CNC3=O)n1
- AUC (Rattus norvegicus [1]): 19.9 µM·h
- IC50 [2]: 30 nM
- IC50 (SW48): 900 nM
- Activity (HeLa [3]): Active
- CL renal [4]: 6.67 mL/min/kg
- IC50 (HT-29): 4100 nM
- AUC(0-inf) [5]: 5 µM·h
- Vd [6]: 2.6 L/kg
- IC50 [7]: 1150 nM
- AUC(0-inf) [8]: 9.5 µM·h
- IC50 [9]: 846 nM
- bioavailability [10]: 51%
- IC50 [11]: > 4000 nM
- F (Rattus norvegicus [12]): 33%
- half-life [13]: 60 min
- Activity (HeLa [14]): 6%
- Activity (Rattus norvegicus [15]): 35 days
- Activity (A2780): Active
- Activity (Cytochrome P450 2C9): Not Active
- half-life [16]: 36 min
- IC50 [17]: 2 nM
- bioavailability [18]: 53%
- IC50 (Insulin receptor): > 4000 nM
- IC50 [19]: 670 nM
- Cmax [20]: 2000 nM
